ChEMBL document CHEMBL4706687, “Synthesis and Pharmacological Evaluation of Novel Non-nucleotide Purine Derivatives as P2X7 Antagonists for the Treatment of Neuroinflammation” (J Med Chem, 2021)
Active and inactive are the calls of the source. The rule behind the calls is not given here.

Experiments:
[1] = molecular target: T1, P2X purinoceptor 7 (Homo sapiens) (UniProt Q99572); assay: Antagonist activity at human P2X7 receptor expressed in HEK293 cells assessed as reduction in benzoyl-ATP-induced YO-PRO-1 dye uptake at 1 uM pre-incubated for 20 mins before YO-PRO-1 addition and measured after 25 mins by fluorescence plate reader analysis relative to control; format: cell-based; details: filed as antagonist, time 45.0 min
T1 sequence (whole entry): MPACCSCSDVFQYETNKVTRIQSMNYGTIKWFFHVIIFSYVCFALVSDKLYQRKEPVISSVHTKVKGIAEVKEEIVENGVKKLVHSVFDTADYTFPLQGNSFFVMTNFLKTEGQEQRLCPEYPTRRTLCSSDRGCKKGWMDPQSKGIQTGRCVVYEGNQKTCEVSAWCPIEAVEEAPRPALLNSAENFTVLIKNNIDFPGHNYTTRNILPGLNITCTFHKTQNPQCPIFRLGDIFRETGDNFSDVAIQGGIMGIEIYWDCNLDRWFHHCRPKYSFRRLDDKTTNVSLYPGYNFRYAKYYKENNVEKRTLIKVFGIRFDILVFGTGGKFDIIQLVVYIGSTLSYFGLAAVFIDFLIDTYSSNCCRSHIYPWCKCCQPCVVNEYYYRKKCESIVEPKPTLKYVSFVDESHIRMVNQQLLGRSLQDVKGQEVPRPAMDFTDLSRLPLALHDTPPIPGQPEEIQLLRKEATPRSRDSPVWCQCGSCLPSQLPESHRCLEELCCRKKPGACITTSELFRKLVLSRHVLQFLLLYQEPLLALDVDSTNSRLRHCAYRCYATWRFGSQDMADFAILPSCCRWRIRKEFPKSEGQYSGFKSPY
In short: (§1)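 Stably transfected hP2X7-HEK293 cells, 48 h after seeding, in Mg²⁺-free Krebs-HEPES (0.2 mM CaCl₂, pH 7.4). Compound preincubation 20 min, then YO-PRO-1 2 μM, then BzATP 30 μM. Fluorescence at 485/520 nm read for 25 min. Each well normalized to Fmax (0.5% Triton X-100) and Fmin (2 M MnCl₂): F = (Fx − F0)/(Fmax − Fmin). Triplicates from three cultures. IC50 is the concentration halving BzATP-induced uptake.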

[2] = molecular target: T1, P2X purinoceptor 7 (Homo sapiens); assay: Antagonist activity at human P2X7 receptor expressed in Xenopus laevis oocytes assessed as reduction in ATP-induced channel currents at 1 uM by TEVC electrophysiology assay relative to control; format: cell-based; details: Oocyte, filed as antagonist
In short: (§2)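 Oocytes injected with 50 nL His-tagged hP2X7 cRNA (0.5 mg/mL), kept 1–2 days at 16–18 °C. Recorded in low divalent-cation solution (90 mM NaCl, 0.5 mM CaCl₂, 5 mM HEPES) at −70 mV. ATP 300 μM for 2 s after 3 min static compound incubation. Current normalized to control amplitude. Triplicates from three oocytes, two frogs.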

[3] = molecular target: T1, P2X purinoceptor 7 (Homo sapiens); assay: Antagonist activity at human P2X7 receptor expressed in HEK293 cells assessed as reduction in benzoyl-ATP-induced YO-PRO-1 dye uptake at 10 uM pre-incubated for 20 mins before YO-PRO-1 addition and measured after 25 mins by fluorescence plate reader analysis relative to control; format: cell-based; details: time 45.0 min; in short: as §1
[4] = molecular target: T1, P2X purinoceptor 7 (Homo sapiens); assay: Antagonist activity at human P2X7 receptor expressed in Xenopus laevis oocytes assessed as reduction in ATP-induced channel currents at 100 uM by TEVC electrophysiology assay relative to control; format: cell-based; details: Oocyte; in short: as §2
P2X purinoceptor 7 = molecular target: T2, P2X purinoceptor 7 (Homo sapiens, UniProt Q99572); assay: Antagonist activity at human P2X7 receptor expressed in HEK293 cells assessed as reduction in benzoyl-ATP-induced YO-PRO-1 dye uptake pre-incubated for 20 mins before YO-PRO-1 addition and measured after 25 mins by fluorescence plate reader analysis relative to control; format: cell-based; in short: as §1
T2 sequence (Q99572 whole entry): T1 sequence (whole entry)

Peritoneal macrophage = assay: Inhibition of Il-1beta production in LPS-stimulated C57BL/6 mouse peritoneal macrophages pre-incubated for 15 mins followed by ATP addition for 30 mins by ELISA method; format: functional, tissue-based; details: time 45.0 min
In short: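 Thioglycolate-elicited peritoneal macrophages from 6–8-week male C57BL/6 mice, 3 × 10⁵ cells/well. Primed 4 h with LPS 1 μg/mL (E. coli 026:B6), then serum-free DMEM with compound for 15 min, then ATP for 30 min. Supernatant IL-1β measured by ELISA, expressed as percent of ATP-only control. Triplicates from three mice.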

[5] = molecular target: T1, P2X purinoceptor 7 (Homo sapiens); assay: Antagonist activity at human P2X7 receptor expressed in HEK293 cells assessed as reduction in benzoyl-ATP-induced intracellular Ca2+ level by Fura-2 dye based fluorescence assay; format: cell-based; details: filed as antagonist
In short: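 hP2X7-HEK293 cells 24–48 h after seeding, loaded with Fura-2-AM 8 μM for 1 h, then washed in Mg²⁺-free Tyrode (2 mM CaCl₂, pH 7.4) for 15–30 min with compound present. Excitation 340/380 nm, emission 520 nm. Basal recording, then BzATP injected (100 μM final). [Ca²⁺]c from Grynkiewicz equation. Blockade as percent of BzATP peak in Tyrode-only wells; triplicates.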

| inhibition [3] | inhibition [4] | SMILES | other results |
| --- | --- | --- | --- |
| 4% | inactive | Cn1c(=O)c2c(ncn2S(=O)(=O)c2cc(Cl)ccc2Cl)n(C)c1=O | – |
| 20% | inactive | Cn1c(=O)c2c(ncn2S(=O)(=O)c2ccc(F)cc2Cl)n(C)c1=O | – |
| 17% | 9% | O=S(=O)(c1ccccc1Cl)n1cnc2c(Cl)ncnc21 | – |
| 7% | 5% | O=C(c1ccccc1Cl)n1cnc2c(Cl)ncnc21 | – |
| 16% | 9% | Cn1cnc2c(=O)n(Cc3ccccc3Cl)c(Cl)nc21 | – |
| inactive | 8% | COc1ncnc2c1ncn2S(=O)(=O)c1ccccc1Cl | – |
| 23% | inactive | Cc1cc(F)ccc1S(=O)(=O)n1cnc2c1c(=O)n(C)c(=O)n2C | – |
| – | 2% | O=S(=O)(c1ccccc1Cl)n1cnc2c(Cl)nc(Cl)nc21 | inhibition ([3]; filed as antagonist): 46%; IC50 (P2X purinoceptor 7): 10.2 µM |
| 34% | 7% | O=C(Cn1cnc2c(Cl)ncnc21)c1ccc(F)cc1 | – |
| 10% | inactive | Cn1c(=O)c2c(ncn2S(=O)(=O)c2ccc(F)cc2)n(C)c1=O | – |
| – | 11% | O=C(Cn1cnc2c(-c3ccccc3)ncnc21)c1ccc(Cl)cc1Cl | inhibition ([3]; filed as antagonist): 62%; IC50 (P2X purinoceptor 7): 6 µM; inhibition [5]: Active |

Second part, the compound before the results:

| SMILES | inhibition [3] | inhibition [4] | other results |
| --- | --- | --- | --- |
| O=C(NCC1(N2CCN(c3ccccc3)CC2)CCOCC1)c1cccnc1Sc1ccccc1 | – | – | inhibition [1]: 56%; inhibition [2]: 49% |
| Cn1c(=O)c2c(ncn2S(=O)(=O)c2ccc(F)cc2F)n(C)c1=O | 7% | 1% | – |
| Nc1nc(Cl)c2ncn(S(=O)(=O)c3ccccc3Cl)c2n1 | 9% | inactive | – |
| COc1ncnc2c1ncn2CC(=O)c1ccc(Cl)cc1Cl | 25% | 14% | – |
| O=C(CCn1cnc2c(Cl)ncnc21)c1ccc(Cl)cc1Cl | 19% | 6% | – |
| COc1ncnc2c1ncn2C(=O)c1ccccc1Cl | 1% | 0% | – |
| Cn1cnc2c1c(=O)n(C(=O)c1ccccc1Cl)c(=O)n2C | 5% | 5% | – |
| Cn1c(=O)c2c(ncn2S(=O)(=O)c2ccc(Cl)cc2Cl)n(C)c1=O | 7% | 9% | – |
| O=C(Cn1cnc2c(Cl)ncnc21)c1ccc(Cl)cc1 | – | 11% | inhibition ([3]; filed as antagonist): 55%; IC50 (P2X purinoceptor 7): 10 µM |
| Nc1nc(Cl)c2ncn(CC(=O)c3ccc(Cl)cc3Cl)c2n1 | 4% | 6% | – |
| Cn1c(=O)c2c(ncn2S(=O)(=O)c2ccc(C(F)(F)F)cc2Cl)n(C)c1=O | 5% | inactive | – |
| O=C(Cn1cnc2c(Cl)nc(Cl)nc21)c1ccc(Cl)cc1Cl | – | 24% | inhibition ([3]; filed as antagonist): 41%; IC50 (P2X purinoceptor 7): 13 µM |
| O=C(Cn1cnc2c(I)nc(Cl)nc21)c1ccc(Cl)cc1Cl | 14% | 6% | – |
| CNc1nc(Cl)nc2c1ncn2S(=O)(=O)c1ccccc1Cl | 4% | 2% | – |
| Cn1cnc2c1c(=O)n(CC(=O)c1ccc(Cl)cc1Cl)c(=O)n2C | inactive | 2% | – |
| Cn1c(=O)c2c(ncn2S(=O)(=O)c2ccccc2Cl)n(C)c1=O | – | 28% | inhibition ([3]; filed as antagonist): 52%; IC50 (P2X purinoceptor 7): 10 µM; inhibition (Peritoneal macrophage): Dose-dependent effect |
| O=C(Cn1cnc2c(Cl)nc(F)nc21)c1ccc(Cl)cc1Cl | 27% | 24% | – |
| Cn1c(=O)c2c(ncn2CC(=O)c2ccc(Cl)cc2Cl)n(C)c1=O | 0% | 10% | – |
| CNc1nc(Cl)nc2c1ncn2CC(=O)c1ccc(Cl)cc1Cl | 2% | 5% | – |
